Laboratory results taken from ChEMBL document CHEMBL1833818, “Synthesis of phenanthroindolizidine alkaloids and evaluation of their antitumor activities and toxicities” (Bioorg Med Chem Lett, 2011).

Legend:
HT-29 = test: Cytotoxicity against human HT-29 cells after 96 hrs by […] assay; assay type: functional, cell-based; conditions: HT-29, 96 h
Summary of the method: (§1)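 Exponentially growing cells seeded at 10³ cells/well; serially diluted compounds added next day, 96 h exposure. Tetrazolium reagent (2-(2-methoxy-4-nitrophenyl)-3-(4-nitrophenyl)-5-(2,4-disulfophenyl)-2H-tetrazolium) added, 1 h at 37 °C, absorbance 450 nm. IC50 = concentration inhibiting growth 50% versus solvent-treated cells.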

HCT-116 [1] = test: Cytotoxicity against human HCT116 cells after 96 hrs by […] assay; assay type: functional, cell-based; conditions: HCT-116, 96 h; summary of the method: as §1
A549 = test: Cytotoxicity against human A549 cells after 96 hrs by […] assay; assay type: functional, cell-based; conditions: A549, 96 h; summary of the method: as §1
Mus musculus [2] = test: Toxicity in mouse Meth-A cells xenografted BALB/c mouse assessed as mortality at 50 mg/kg, iv; assay type: organism-based; parameters: dose 50 mg/kg, route intravenous; conditions: in vivo
Summary of the method: (§2)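 Meth A sarcoma cells, 2.5 × 10⁵ per mouse, inoculated s.c. into 7-week-old male BALB/c mice, 5 per group. Samples were injected i.v. on days 1, 5 and 9. Tumours were excised and weighed on day 21 after inoculation. Mortality was recorded per group as deaths/5.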

[3] = Antitumor activity against mouse Meth-A cells xenografted in BALB/c mouse assessed as tumor growth inhibition at 25 mg/kg, iv administered on day 1, 5, 9 and measured on day 21 post-implantation relative to control; assay type: functional; conditions: read-out: GI
Summary of the method: (§3)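 Meth A sarcoma cells (2.5 × 10⁵/mouse) inoculated s.c. into 7-week-old male BALB/c mice, 5 per group; i.v. injection on days 1, 5 and 9. Tumors excised and weighed on day 21 post-inoculation; inhibition rate (%) = [1 − mean tumor weight treated/mean tumor weight control] × 100. Mortality also recorded.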

Mus musculus [4] = test: Toxicity in mouse Meth-A cells xenografted BALB/c mouse assessed as mortality at 25 mg/kg, iv; assay type: organism-based; parameters: dose 25 mg/kg, route intravenous; conditions: in vivo; summary of the method: as §2
Mus musculus [5] = test: Toxicity in human HCT116 cells xenografted nude mouse assessed as mortality at 200 mg/kg, ip; assay type: organism-based, HCT-116; parameters: dose 200 mg/kg, route intraperitoneal; conditions: in vivo
Summary of the method: (§4)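 HCT116 cells, 2 × 10⁶ per mouse, implanted s.c. in 6-week-old male nude mice. Mice were grouped 5 per group once the estimated tumour volume reached about 100 mm³ (day 0). Samples were given i.p. 10 times, on days 1–5 and 8–12. Tumours were excised and weighed on day 21 after inoculation. Mortality was recorded per group.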

HCT-116 [6] = test: Antitumor activity against human HCT116 cells xenografted in nude mouse assessed as tumor growth inhibition at 200 mg/kg, ip administered 10 times on days 1 to 5 and 8 to 12 measured on day 21 post-implantation relative to control; assay type: functional; conditions: HCT-116, ip, 504 h, route intraperitoneal, read-out: GI
Summary of the method: (§5)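 HCT116 cells (2 × 10⁶/mouse) implanted s.c. in 6-week-old male nude mice; groups of 5 formed when estimated tumor volume reached about 100 mm³ (day 0). Dosing i.p. on days 1–5 and 8–12. Tumors excised and weighed day 21 after inoculation; inhibition rate (%) = [1 − mean tumor weight treated/mean tumor weight control] × 100.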

[7] = Toxicity in human HCT116 cells xenografted nude mouse assessed as mortality at 6.25 mg/kg, ip; assay type: organism-based, HCT-116; parameters: dose 6.25 mg/kg, route intraperitoneal; conditions: in vivo, read-out: Activity; summary of the method: as §4
HCT-116 [8] = test: Antitumor activity against human HCT116 cells xenografted in nude mouse assessed as tumor growth inhibition at 100 mg/kg, ip administered 10 times on days 1 to 5 and 8 to 12 measured on day 21 post-implantation relative to control; assay type: functional; conditions: HCT-116, ip, 504 h, route intraperitoneal, read-out: GI; summary of the method: as §5
Mus musculus [9] = test: Toxicity in human HCT116 cells xenografted nude mouse assessed as mortality at 100 mg/kg, ip; assay type: organism-based, HCT-116; parameters: dose 100 mg/kg, route intraperitoneal; conditions: in vivo; summary of the method: as §4
[10] = Antitumor activity against mouse Meth-A cells xenografted in BALB/c mouse assessed as tumor growth inhibition at 50 mg/kg, iv administered on day 1, 5, 9 and measured on day 21 post-implantation relative to control; assay type: functional; conditions: read-out: GI; summary of the method: as §3
[11] = Antitumor activity against mouse Meth-A cells xenografted in BALB/c mouse assessed as tumor growth inhibition at 100 mg/kg, iv administered on day 1, 5, 9 and measured on day 21 post-implantation relative to control; assay type: functional; conditions: read-out: GI; summary of the method: as §3
HCT-116 [12] = test: Antitumor activity against human HCT116 cells xenografted in nude mouse assessed as tumor growth inhibition at 135 mg/kg, ip administered 10 times on days 1 to 5 and 8 to 12 measured on day 21 post-implantation relative to control; assay type: functional; conditions: HCT-116, ip, 504 h, route intraperitoneal, read-out: GI; summary of the method: as §5
Mus musculus [13] = test: Toxicity in human HCT116 cells xenografted nude mouse assessed as mortality at 135 mg/kg, ip; assay type: organism-based, HCT-116; parameters: dose 135 mg/kg, route intraperitoneal; conditions: in vivo; summary of the method: as §4
Mus musculus [14] = test: Toxicity in mouse Meth-A cells xenografted BALB/c mouse assessed as mortality at 100 mg/kg, iv; assay type: organism-based; parameters: dose 100 mg/kg, route intravenous; conditions: in vivo; summary of the method: as §2

Structure (SMILES)	IC50 (HT-29)	IC50 (HCT-116 [1])	IC50 (A549)	also measured
COc1cc2c3c(c4ccc(O)cc4c2cc1OC)[C@H](O)[C@H]1CCCN1C3	935 nM	671 nM	818 nM	
COc1cc2c3c(c4ccc(O)cc4c2cc1OC)[C@H](O)[C@@H]1CCCN1C3 [TYLOPHORIDICINE E]	2.9 nM	1.3 nM	2.7 nM	Activity (Mus musculus [2]): Toxic; inhibition in vivo at 25 mg/kg [3]: 30.6%; Activity (Mus musculus [4]): Non-toxic
CCOc1cc2c3c(c4ccc(O)cc4c2cc1OCC)C[C@@H]1CCCN1C3	80.5 nM	38.8 nM	42.2 nM	
COc1cc2c3c(c4ccc(OC(C)=O)cc4c2cc1OC)C[C@@H]1CCCN1C3	3.5 nM	2 nM	2.8 nM	Activity (Mus musculus [5]): Non-toxic; inhibition in vivo at 200 mg/kg (HCT-116 [6]): 34.7%
COc1cc2c3c(c4ccc(F)cc4c2cc1OC)C[C@@H]1CCCN1C3	58.9 nM	48.1 nM	51 nM	Activity (Mus musculus [5]): Toxic; mortality [7]: 10%; inhibition in vivo at 100 mg/kg (HCT-116 [8]): 30.7%; Activity (Mus musculus [9]): Non-toxic
COc1cc2c3c(c4ccc(O)cc4c2cc1OC)[C@@H](O)[C@H]1CCCN1C3	37 nM	32.4 nM	30.6 nM	
COc1cc2c3c(c4ccc(O)cc4c2cc1OC)C[C@@H]1CCCN1C3	1.8 nM	0.5 nM	0.6 nM	Activity (Mus musculus [5]): Non-toxic; Activity (Mus musculus [2]): Non-toxic; inhibition in vivo at 25 mg/kg [3]: 46.9%; inhibition in vivo at 50 mg/kg [10]: 70.8%; Activity (Mus musculus [4]): Non-toxic; inhibition in vivo at 100 mg/kg (HCT-116 [8]): 35.7%; inhibition in vivo at 200 mg/kg (HCT-116 [6]): 48.7%; Activity (Mus musculus [9]): Non-toxic
CCc1c2c(nc3ccc(OC(=O)N4CCC(N5CCCCC5)CC4)cc13)-c1cc3c(c(=O)n1C2)COC(=O)[C@]3(O)CC.Cl				inhibition in vivo at 100 mg/kg [11]: 78.3%; Activity (Mus musculus [2]): Non-toxic; inhibition in vivo at 50 mg/kg [10]: 46.2%; inhibition in vivo at 135 mg/kg (HCT-116 [12]): 77%; Activity (Mus musculus [13]): Non-toxic; Activity (Mus musculus [14]): Non-toxic
COc1cc2c3c(c4ccc(O)cc4c2cc1OC)C[C@H]1CCCN1C3	158 nM	59.9 nM	58.2 nM	
COc1ccc2c3c(c4cc(OC)c(OC)cc4c2c1)CN1CCC[C@H]1C3	45.1 nM	41.7 nM	43.8 nM	
COc1cc2c3c(c4ccccc4c2cc1OC)C[C@@H]1CCCN1C3	57.1 nM	49.6 nM	48.9 nM	inhibition in vivo at 100 mg/kg (HCT-116 [8]): 21%; Activity (Mus musculus [9]): Non-toxic
Oc1ccc2c3c(c4cc5c(cc4c2c1)OCO5)CN1CCC[C@H]1C3	879 nM	377 nM	392 nM	
CCc1ccc2c3c(c4cc(OC)c(OC)cc4c2c1)CN1CCC[C@H]1C3	484 nM	403 nM	441 nM	
COc1cc2c3c(c4cccc(O)c4c2cc1OC)C[C@@H]1CCCN1C3	452 nM	4.7 nM	5.5 nM	
COc1cc2c3c(c4cc(O)ccc4c2cc1OC)C[C@@H]1CCCN1C3	32.1 nM	23.5 nM	21.6 nM	
COc1cc2c3c(c4ccc(O)cc4c2cc1OC)[C@@H](O)[C@@H]1CCCN1C3	53.6 nM	44.4 nM	52.3 nM	
